Test results taken from ChEMBL document CHEMBL1165860, “Synthesis and potential cytotoxic activity of new phenanthrylphenol-pyrrolobenzodiazepines” (2010).
The source made the active and inactive calls. No cut-off for these calls is given here.

Assays:
MCF7 [1] = test: Cell cycle arrest in human MCF7 cells assessed as accumulation at G2/M phase at 2 uM after 24 hrs using propidium iodide staining by flow cytometry; format: functional
Outline: (§1)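 MCF-7 cells were grown in DMEM with 10% fetal calf serum, penicillin and streptomycin, at 37 °C in 5% CO2. They were treated for 24 h at 2 and 4 µM, with DMSO-treated cells as controls. Cells were trypsinised, fixed in ice-cold 70% ethanol at 4 °C for 30 min, and RNaseA-treated at 37 °C for 30 min. Phases were read by flow cytometry.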

MCF7 [2] = test: Cell cycle arrest in human MCF7 cells assessed as accumulation at G0 phase at 4 uM after 24 hrs using propidium iodide staining by flow cytometry; format: functional; outline: as §1
MCF7 [3] = test: Cell cycle arrest in human MCF7 cells assessed as accumulation at G1 phase at 4 uM after 24 hrs using propidium iodide staining by flow cytometry; format: functional; outline: as §1
MCF7 [4] = test: Cell cycle arrest in human MCF7 cells assessed as accumulation at S phase at 4 uM after 24 hrs using propidium iodide staining by flow cytometry; format: functional; outline: as §1
MCF7 [5] = test: Cell cycle arrest in human MCF7 cells assessed as accumulation at G0 phase after 24 hrs using propidium iodide staining by flow cytometry; format: functional, cell-based; outline: as §1
MCF7 [6] = test: Induction of apoptosis in human MCF7 cells assessed as DNA fragmentation at 4 uM after 24 hrs using ethidium bromide staining by agarose gel electrophoresis; format: functional, cell-based
Outline: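 1.5×10⁶ MCF-7 cells in 60 mm dishes were treated for 24 h and lysed in 10 mM Tris-HCl pH 7.5, 10 mM EDTA, 0.5% Triton X-100. The supernatant was digested with RNase A and proteinase K for 2 h at 37 °C. DNA was isolated by phenol–chloroform extraction and ethanol precipitation, run on 1% agarose with a 100 bp marker, and stained with ethidium bromide under UV.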

MCF7 [7] = test: Induction of p53 expression in human MCF7 cells; format: functional, cell-based
MCF7 [8] = test: Increase of cytosolic cytochrome c level in human MCF7 cells at 2 uM after 24 hrs by Western blot analysis; format: functional, cell-based
Outline: (§2)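 MCF-7 cells were grown in DMEM with 10% FCS and penicillin/streptomycin at 37 °C in 5% CO2, then treated for 24 h. Cells were lysed in ice-cold RIPA buffer with protease inhibitors and NaF. Protein was measured by Bradford assay, and 30 µg per lane was run on 12% SDS-PAGE and transferred to PVDF. Antibody steps: primary at 4 °C overnight, HRP secondary 1:2000, chemiluminescent detection.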

MCF7 [9] = test: Increase of cytosolic cytochrome c level in human MCF7 cells at 4 uM after 24 hrs by Western blot analysis; format: functional, cell-based; outline: as §2
MCF7 [10] = test: Induction of apoptosis in human MCF7 cells assessed as increase of caspase 8 activation at 2 uM after 1 hr by […] method; format: functional, cell-based
Outline: (§3)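 Colorimetric caspase-8 kit on lysates of treated MCF-7 cells. The IETD-pNA substrate was incubated with cell lysate at 37 °C for 1 h, and absorbance was read at 405 nm. Untreated cells served as the control.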

MCF7 [11] = test: Induction of apoptosis in human MCF7 cells assessed as increase of caspase 8 activation at 4 uM after 1 hr by […] method; format: functional, cell-based; outline: as §3
MCF7 [12] = test: Induction of apoptosis in human MCF7 cells assessed as increase of caspase 9 activation at 4 uM after 1 hr by fluorimetry based assay; format: functional, cell-based
MCF7 [13] = test: Increase of PARP cleavage in human MCF7 cells at 2 uM after 24 hrs by Western blot analysis; format: functional, cell-based; outline: as §2
MCF7 [14] = test: Increase of PARP cleavage in human MCF7 cells at 4 uM after 24 hrs by Western blot analysis; format: functional, cell-based; outline: as §2
MCF7 [15] = test: Cytotoxicity against human MCF7 cells at 2 uM after 24 hrs by MTT assay relative to control; format: functional
Outline: (§4)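 MCF-7 cells were seeded at 10,000 cells/well in DMEM with 10% fetal calf serum. They were exposed to 0.5, 1, 2 and 4 µM for 24 h. MTT reduction to formazan was read at 570 nm, with untreated controls taken as 100% viability. DMSO-treated cells served as an additional control.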

MCF7 [16] = test: Cytotoxicity against human MCF7 cells at 4 uM after 24 hrs by MTT assay relative to control; format: functional, cell-based; outline: as §4
Nucleic Acid [17] = test: Inhibition of Escherichia coli pBR322 DNA cleavage after 16 hrs by RED100-restriction endonuclease digestion assay; format: nucleic-acid assay
Outline: (§5)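 pBR322 DNA was preincubated with compound at final 2, 4, 8, 16 and 32 µM for 16 h at 37 °C. BamHI (10 U/µl) in BamHI buffer was then added for 2 h at 37 °C. Products were separated on agarose in 0.5× Tris–acetate EDTA at 80 V for 1 h and stained with ethidium bromide. Cut and uncut DNA served as controls.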

Nucleic Acid [18] = test: Inhibition of Escherichia coli pBR322 DNA cleavage at 16 uM after 16 hrs by RED100-restriction endonuclease digestion assay; format: nucleic-acid assay; outline: as §5
MCF7 [19] = test: Cell cycle arrest in human MCF7 cells assessed as accumulation at G0 phase at 2 uM after 24 hrs using propidium iodide staining by flow cytometry; format: functional; outline: as §1
MCF7 [20] = test: Cell cycle arrest in human MCF7 cells assessed as accumulation at G2/M phase at 4 uM after 24 hrs using propidium iodide staining by flow cytometry; format: functional; outline: as §1
MCF7 [21] = test: Cell cycle arrest in human MCF7 cells assessed as accumulation at G1 phase at 2 uM after 24 hrs using propidium iodide staining by flow cytometry; format: functional; outline: as §1
MCF7 [22] = test: Cell cycle arrest in human MCF7 cells assessed as accumulation at S phase at 2 uM after 24 hrs using propidium iodide staining by flow cytometry; format: functional; outline: as §1
MCF7 [23] = test: Decrease of cyclin D1 level in human MCF7 cells at 2 uM after 24 hrs by Western blot analysis; format: functional, cell-based
Outline: (§6)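 MCF-7 cells were treated at 2 or 4 µM for 24 h, then lysed in ice-cold RIPA buffer with protease inhibitors and NaF. Protein was quantified by Bradford. Thirty µg per lane was run on 12% SDS-PAGE and transferred to PVDF. Membranes were blocked 2 h, given primary antibody overnight at 4 °C, then HRP secondary (1:2000) for 1 h. Bands were detected by chemiluminescence.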

MCF7 [24] = test: Decrease of cyclin D1 level in human MCF7 cells at 4 uM after 24 hrs by Western blot analysis; format: functional, cell-based; outline: as §6
MCF7 [25] = test: Induction of apoptosis in human MCF7 cells assessed as increase of caspase 9 activation at 2 uM after 1 hr by fluorimetry based assay; format: functional, cell-based
MCF7 [26] = test: Induction of apoptosis in human MCF7 cells assessed as increase of caspase 9 activation at 2 to 4 uM after 1 hr by fluorimetry based assay in presence of caspase 9 inhibitor LEHD-CHO; format: functional, cell-based
MCF7 [27] = test: Cytotoxicity against human MCF7 cells at 1 uM after 24 hrs by MTT assay relative to control; format: functional; outline: as §4

Work on `COc1cc2c(cc1OCCCCOc1ccc(-c3cc4ccccc4c4ccccc34)cc1)N=C[C@@H]1CCCN1C2=O` yielded an Activity (MCF7 [1]) of 4.25%, an Activity (MCF7 [2]) of 20.86% and an Activity (MCF7 [3]) of 70.3%. For the same compound, the Activity (MCF7 [4]) was 5.5%, the Activity (MCF7 [5]) was “Dose-dependent effect” and the Activity (MCF7 [6]) was “Active”. For the same compound, the Activity (MCF7 [7]) was “Active”, the Activity (MCF7 [8]) was “Active” and the Activity (MCF7 [9]) was “Active”. The Activity (MCF7 [10]) was “Active”, the Activity (MCF7 [11]) was “Active” and the Activity (MCF7 [12]) was “Active”. The Activity (MCF7 [13]) was “Active”, the Activity (MCF7 [14]) was “Active” and the Activity (MCF7 [15]) was “<=50%”. For the same compound, the Activity (MCF7 [16]) was “Active”, the inhibition (Nucleic Acid [17]) was “Dose-dependent effect” and the inhibition (Nucleic Acid [18]) was 100%. It also gave an Activity (MCF7 [19]) of 15.08%, an Activity (MCF7 [20]) of 2.94% and an Activity (MCF7 [21]) of 66.31%. It also gave an Activity (MCF7 [22]) of 12.45%.

`COc1cc2c(cc1O)N=C[C@@H]1CCCN1C2=O` was tested, and the Activity (MCF7 [1]) was 13.1%, the Activity (MCF7 [2]) was 8.07% and the Activity (MCF7 [3]) was 75.28%. The Activity (MCF7 [4]) was 14.16%, the Activity (MCF7 [8]) was “Active” and the Activity (MCF7 [9]) was “Active”. For the same compound, the Activity (MCF7 [11]) was “Active”, the Activity (MCF7 [13]) was “Active” and the Activity (MCF7 [14]) was “Active”. For the same compound, the Activity (MCF7 [19]) was 3.19%, the Activity (MCF7 [20]) was 3.5% and the Activity (MCF7 [21]) was 65.98%. For the same compound, the Activity (MCF7 [22]) was 20.26%.

In the case of `COc1cc2c(cc1OCCCCCOc1ccc(-c3cc4ccccc4c4ccccc34)cc1)N=C[C@@H]1CCCN1C2=O`, the Activity (MCF7 [1]) is reported as 2.61%, the Activity (MCF7 [2]) is reported as 22.71% and the Activity (MCF7 [3]) is reported as 69.07%. The Activity (MCF7 [4]) was 4.86%, the Activity (MCF7 [5]) was “Dose-dependent effect” and the Activity (MCF7 [6]) was “Active”. The Activity (MCF7 [7]) was “Active”, the Activity (MCF7 [23]) was “Active” and the Activity (MCF7 [24]) was “Active”. For the same compound, the Activity (MCF7 [8]) was “Active”, the Activity (MCF7 [9]) was “Active” and the Activity (MCF7 [10]) was “Active”. The Activity (MCF7 [11]) was “Active”, the Activity (MCF7 [25]) was “Active” and the Activity (MCF7 [12]) was “Active”. The Activity (MCF7 [26]) was “inactive”, the Activity (MCF7 [13]) was “Active” and the Activity (MCF7 [14]) was “Active”. For the same compound, the Activity (MCF7 [27]) was “<=50%”, the Activity (MCF7 [16]) was “Active” and the inhibition (Nucleic Acid [17]) was “Dose-dependent effect”. It also gave an inhibition (Nucleic Acid [18]) of 100%, an Activity (MCF7 [19]) of 13.08% and an Activity (MCF7 [20]) of 2.46%. For the same compound, the Activity (MCF7 [21]) was 75.84% and the Activity (MCF7 [22]) was 7.76%.
